Data as given in ChEMBL document CHEMBL5058577, “EUbOPEN Chemogenomics Library 2 (Multiplex)” (2022).

Test system: HEK-293T
Assay: Multiplex assay against HEK293T
Assay type: toxicity, cell-based
Conditions: human
Method in brief: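 Phenotypes for tubulin, mitochondrial mass and membrane permeability are expressed as per cents of healthy-nucleus cells. Cells were stained live at seeding with Hoechst33342, BioTracker Green Microtubule Cytoskeleton Dye, MitoTracker Red and Annexin V Alexa Fluor 680, then imaged after compound addition on a CQ1 microscope at 37°C and 5% CO2. Machine-learning gating in CellPathfinder separated Hoechst high-intensity objects from normal cells, divided normal cells by nuclear state (healthy, pyknosed, fragmented) and divided pyknosed cells into mitotic or apoptotic.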

[1] = 12 h, 1 µM, compound concentration 1 uM, replicate 1
[2] = 12 h, 1 µM, compound concentration 1 uM, replicate 2
[3] = 12 h, 10 µM, compound concentration 10 uM, replicate 1
[4] = 12 h, 10 µM, compound concentration 10 uM, replicate 2
[5] = 24 h, 1 µM, compound concentration 1 uM, replicate 1
[6] = 24 h, 1 µM, compound concentration 1 uM, replicate 2
[7] = 24 h, 10 µM, compound concentration 10 uM, replicate 1
[8] = 24 h, 10 µM, compound concentration 10 uM, replicate 2
[9] = 48 h, 1 µM, compound concentration 1 uM, replicate 1
[10] = 48 h, 1 µM, compound concentration 1 uM, replicate 2
[11] = 48 h, 10 µM, compound concentration 10 uM, replicate 1
[12] = 48 h, 10 µM, compound concentration 10 uM, replicate 2

How did the “Population Apoptotic (%)” value [1] turn out when Oc1c(CN2CCN(c3ccccn3)CC2)cc(Cl)c2cccnc12 was run?
Its value is 30%.

What about the “Population Fragmented Nuclei (%)” value [1] of the same compound?
Its value is 6%.

What about the “Population Healthy Nuclei (%)” value [1] of the same compound?
Its value is 83%.

And the “Population Hoechst High Intensity Objects (%)” value [1]?
The value was 7%.

What about the “Population Membrane Permeable-Phenotype (%)” value [1] of the same compound?
The value was 0%.

And the “Population Mitochondria Different-Phenotype (%)” value [1]?
The value was 44%.

And the “Population Mitotic Cells (%)” value [1]?
Its value is 70%.

What about the “Population Normal (%)” value [1] of the same compound?
The value was 92%.

What about the “Population Pyknosed Nuclei (%)” value [1] of the same compound?
Its value is 10%.

And the “Population Tubulin-Different-Phenotype (%)” value [1]?
Its value is 34%.

And the “Total Cell Count” value [1]?
Its value is 424.

What about the “Population Apoptotic (%)” value [2] of the same compound?
The value was 45%.

What about the “Population Fragmented Nuclei (%)” value [2] of the same compound?
Its value is 5%.

And the “Population Healthy Nuclei (%)” value [2]?
Its value is 80%.

And the “Population Mitochondria Different-Phenotype (%)” value [2]?
The value was 59%.

What about the “Population Mitotic Cells (%)” value [2] of the same compound?
Its value is 54%.

What about the “Population Pyknosed Nuclei (%)” value [2] of the same compound?
Its value is 13%.

What about the “Population Tubulin-Different-Phenotype (%)” value [2] of the same compound?
Its value is 20%.

And the “Total Cell Count” value [2]?
The value was 354.

What about the “Population Apoptotic (%)” value [3] of the same compound?
The value was 71%.

What about the “Population Fragmented Nuclei (%)” value [3] of the same compound?
Its value is 16%.

What about the “Population Healthy Nuclei (%)” value [3] of the same compound?
Its value is 64%.

What about the “Population Hoechst High Intensity Objects (%)” value [3] of the same compound?
The value was 11%.

What about the “Population Membrane Permeable-Phenotype (%)” value [3] of the same compound?
Its value is 0%.

And the “Population Mitochondria Different-Phenotype (%)” value [3]?
The value was 64%.

And the “Population Mitotic Cells (%)” value [3]?
Its value is 28%.

And the “Population Normal (%)” value [3]?
Its value is 88%.

And the “Population Pyknosed Nuclei (%)” value [3]?
The value was 18%.

What about the “Population Tubulin-Different-Phenotype (%)” value [3] of the same compound?
Its value is 20%.

And the “Total Cell Count” value [3]?
The value was 197.

What about the “Population Apoptotic (%)” value [4] of the same compound?
The value was 73%.

What about the “Population Fragmented Nuclei (%)” value [4] of the same compound?
Its value is 18%.

And the “Population Healthy Nuclei (%)” value [4]?
The value was 69%.

And the “Population Hoechst High Intensity Objects (%)” value [4]?
Its value is 6%.

What about the “Population Mitochondria Different-Phenotype (%)” value [4] of the same compound?
Its value is 70%.

And the “Population Mitotic Cells (%)” value [4]?
Its value is 26%.

What about the “Population Normal (%)” value [4] of the same compound?
Its value is 93%.

What about the “Population Pyknosed Nuclei (%)” value [4] of the same compound?
Its value is 12%.

What about the “Population Tubulin-Different-Phenotype (%)” value [4] of the same compound?
The value was 32%.

What about the “Total Cell Count” value [4] of the same compound?
Its value is 327.

What about the “Population Apoptotic (%)” value [5] of the same compound?
The value was 34%.

What about the “Population Fragmented Nuclei (%)” value [5] of the same compound?
The value was 6%.

What about the “Population Healthy Nuclei (%)” value [5] of the same compound?
The value was 84%.

And the “Population Hoechst High Intensity Objects (%)” value [5]?
The value was 3%.

What about the “Population Membrane Permeable-Phenotype (%)” value [5] of the same compound?
The value was 0%.

And the “Population Mitochondria Different-Phenotype (%)” value [5]?
The value was 22%.

And the “Population Mitotic Cells (%)” value [5]?
The value was 65%.

What about the “Population Normal (%)” value [5] of the same compound?
The value was 96%.

And the “Population Pyknosed Nuclei (%)” value [5]?
The value was 9%.

What about the “Population Tubulin-Different-Phenotype (%)” value [5] of the same compound?
Its value is 23%.

What about the “Total Cell Count” value [5] of the same compound?
Its value is 529.

And the “Population Apoptotic (%)” value [6]?
Its value is 33%.

What about the “Population Fragmented Nuclei (%)” value [6] of the same compound?
Its value is 7%.

What about the “Population Mitochondria Different-Phenotype (%)” value [6] of the same compound?
Its value is 40%.

What about the “Population Mitotic Cells (%)” value [6] of the same compound?
The value was 66%.

And the “Population Pyknosed Nuclei (%)” value [6]?
Its value is 8%.

What about the “Population Tubulin-Different-Phenotype (%)” value [6] of the same compound?
Its value is 13%.

And the “Total Cell Count” value [6]?
The value was 427.

What about the “Population Apoptotic (%)” value [7] of the same compound?
The value was 93%.

What about the “Population Fragmented Nuclei (%)” value [7] of the same compound?
Its value is 18%.

What about the “Population Healthy Nuclei (%)” value [7] of the same compound?
The value was 65%.

What about the “Population Hoechst High Intensity Objects (%)” value [7] of the same compound?
The value was 13%.

And the “Population Membrane Permeable-Phenotype (%)” value [7]?
The value was 1%.

What about the “Population Mitochondria Different-Phenotype (%)” value [7] of the same compound?
Its value is 65%.

What about the “Population Mitotic Cells (%)” value [7] of the same compound?
The value was 6%.

What about the “Population Normal (%)” value [7] of the same compound?
The value was 86%.

What about the “Population Pyknosed Nuclei (%)” value [7] of the same compound?
The value was 15%.

What about the “Population Tubulin-Different-Phenotype (%)” value [7] of the same compound?
Its value is 19%.

What about the “Total Cell Count” value [7] of the same compound?
The value was 227.

And the “Population Apoptotic (%)” value [8]?
The value was 81%.

And the “Population Fragmented Nuclei (%)” value [8]?
The value was 21%.

What about the “Population Healthy Nuclei (%)” value [8] of the same compound?
Its value is 63%.

What about the “Population Hoechst High Intensity Objects (%)” value [8] of the same compound?
The value was 7%.

And the “Population Mitochondria Different-Phenotype (%)” value [8]?
The value was 78%.

What about the “Population Mitotic Cells (%)” value [8] of the same compound?
Its value is 18%.

And the “Population Normal (%)” value [8]?
Its value is 92%.

And the “Population Tubulin-Different-Phenotype (%)” value [8]?
Its value is 34%.

What about the “Total Cell Count” value [8] of the same compound?
The value was 354.

And the “Population Apoptotic (%)” value [9]?
The value was 29%.

What about the “Population Fragmented Nuclei (%)” value [9] of the same compound?
The value was 12%.

And the “Population Healthy Nuclei (%)” value [9]?
The value was 80%.

What about the “Population Hoechst High Intensity Objects (%)” value [9] of the same compound?
The value was 3%.

What about the “Population Membrane Permeable-Phenotype (%)” value [9] of the same compound?
The value was 0%.

And the “Population Mitochondria Different-Phenotype (%)” value [9]?
The value was 22%.

What about the “Population Mitotic Cells (%)” value [9] of the same compound?
Its value is 70%.

And the “Population Normal (%)” value [9]?
Its value is 96%.

And the “Population Pyknosed Nuclei (%)” value [9]?
Its value is 6%.

What about the “Population Tubulin-Different-Phenotype (%)” value [9] of the same compound?
The value was 16%.

And the “Total Cell Count” value [9]?
The value was 689.

What about the “Population Apoptotic (%)” value [10] of the same compound?
Its value is 31%.

What about the “Population Fragmented Nuclei (%)” value [10] of the same compound?
The value was 10%.

And the “Population Healthy Nuclei (%)” value [10]?
Its value is 83%.

What about the “Population Mitochondria Different-Phenotype (%)” value [10] of the same compound?
The value was 17%.

What about the “Population Mitotic Cells (%)” value [10] of the same compound?
Its value is 68%.

What about the “Population Pyknosed Nuclei (%)” value [10] of the same compound?
The value was 5%.

What about the “Population Tubulin-Different-Phenotype (%)” value [10] of the same compound?
Its value is 10%.

What about the “Total Cell Count” value [10] of the same compound?
The value was 518.

And the “Population Apoptotic (%)” value [11]?
The value was 83%.

What about the “Population Fragmented Nuclei (%)” value [11] of the same compound?
The value was 23%.

And the “Population Healthy Nuclei (%)” value [11]?
Its value is 44%.

And the “Population Hoechst High Intensity Objects (%)” value [11]?
The value was 25%.

And the “Population Membrane Permeable-Phenotype (%)” value [11]?
The value was 0%.

And the “Population Mitochondria Different-Phenotype (%)” value [11]?
The value was 60%.

What about the “Population Mitotic Cells (%)” value [11] of the same compound?
Its value is 16%.

And the “Population Normal (%)” value [11]?
Its value is 74%.

And the “Population Pyknosed Nuclei (%)” value [11]?
Its value is 31%.

And the “Population Tubulin-Different-Phenotype (%)” value [11]?
The value was 30%.

And the “Total Cell Count” value [11]?
Its value is 204.

And the “Population Apoptotic (%)” value [12]?
The value was 94%.

And the “Population Fragmented Nuclei (%)” value [12]?
The value was 28%.

And the “Population Healthy Nuclei (%)” value [12]?
The value was 49%.

And the “Population Hoechst High Intensity Objects (%)” value [12]?
The value was 14%.

And the “Population Mitochondria Different-Phenotype (%)” value [12]?
The value was 81%.

What about the “Population Mitotic Cells (%)” value [12] of the same compound?
Its value is 5%.

What about the “Population Normal (%)” value [12] of the same compound?
The value was 85%.

And the “Population Pyknosed Nuclei (%)” value [12]?
Its value is 22%.

What about the “Population Tubulin-Different-Phenotype (%)” value [12] of the same compound?
The value was 42%.

What about the “Total Cell Count” value [12] of the same compound?
Its value is 295.
